Measurements as given in the array DNA melting data of Ke et al. (doi:10.1101/2024.01.08.574731).

How the values were obtained:
[1] = folding enthalpy; higher = less favourable; fluorescence melt of hairpins on a sequencing array, two-state fit; conditions: sodium 0.088 M
Method in brief: (§1)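 Library hairpins on a sequenced MiSeq flow cell carried annealed Cy3 and quencher oligos, and their Cy3 fluorescence was imaged in 50 mM Na-HEPES pH 8.0 with 25 mM NaCl, in 2.5 °C steps up to 60 °C. Signals were normalised to Cy3 before quenching and to control constructs. Melting temperature and folding enthalpy were obtained from bootstrapped two-state fits, combined by inverse-variance weighting across four replicates, and the fitted temperatures were then raised by 9.35 °C to match UV melts.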

[2] = melting temperature; fluorescence melt of hairpins on a sequencing array, two-state fit, raised by 9.35 °C to match UV melts; conditions: sodium 0.088 M
Method in brief: as §1

Sequence	folding enthalpy [1] [kJ/mol]	Tm [2] [°C]
GGGGCAGGAAACTGTCCC (((.(((....))).)))	-165	61.3
GTATTTGCGAAAGCATAC (((..(((....))))))	-37.9	28.7
GGCTACGAAAGTACGGCC ((((((....)))..)))	-100	46.5
GTTGCCGAAAGGCACAAC ((((((....)))..)))	-33.6	35.7
GATCCGGCAGCGGATC ((((((....))))))	-158	59.4
GATGGAGGAAACTTCATC ((((.((....)).))))	-157	39.6
GTTTAAGGAAACCTAAAC (((((.(....).)))))	-38.7	24.8
GGCGGCGAAAGCCTGGCC ((((((....)))..)))	-83.1	61.8
GATCACTAAGGTGATC ((((((....))))))	-148	57
TGTGAGAAATCACA (((((....)))))	-76.6	38.9
GTGGACGCGAAAGCGCAC (((..(((....))))))	-64.6	47.8
GGAAAAGAAATTTTCC ((((((....))))))	-97.8	37.7
AGCTGGAAACAGCT (((((....)))))	-97.7	54.3
GAAGCCGGAAACGGTTTC (((.(((....))).)))	-168	49.9
GTTGTGGGAAACCATAAC (((.(((....))).)))	-135	43.5
GATCACATGAGTGATC ((((((....))))))	-176	55.7
GGTCAGGGAAACTTGGCC ((.((.(....).)).))	-109	38.2
TCATGGAAACATGA (((((....)))))	-103	39.8
GATCTACGATAGATC ((((((...))))))	-83.3	35.4
GATCTAGACTTAGATC ((((((....))))))	-164	47
GTTCCACGAAAGTGTAAC (((.(((....))).)))	-109	38.4
GATCCGCCACGGATC ((((((...))))))	-155	57.2
GTCCACGAAAGTGGTGAC ((((((....)))..)))	-40.9	38.2
GTCAGAGAAATCTGAC ((((((....))))))	-156	51.2

Sequence	folding enthalpy [1] [kJ/mol]	Tm [2] [°C]
GGGTGCGAAAGCATGCCC ((((((....)))..)))	-65.7	49.6
GAATACCGAAAGGTTTC (((.(((....))))))	-69	39.2
GATCGGGTAACCGATC ((((((....))))))	-153	68.1
GATCATTGGTATGATC ((((((....))))))	-133	46.3
GATCTGATCTCAGATC ((((((....))))))	-155	51.1
GATCCGCATTCGGATC ((((((....))))))	-151	59.8
GAAGAACGAAAGTTTTTC (((.(((....))).)))	-121	36
GCATGGGGAAACTCGTGC (((.(.(....).).)))	-110	41
GTGAACGAAAGTTCACAC ((((((....)))..)))	-45.2	66.6
GGCTAGGGAAACCTGGCC (((.(((....))).)))	-187	55.5
GATCTGGTAACAGATC ((((((....))))))	-113	60.5
GTTTTCCGAAAGGATAAC (((.(((....))).)))	-119	44.9
GGTGCTGGAAACAGTGCC ((..(((....)))..))	-158	50.1
GGAGACGAAAGTCGTCC ((((((....))).)))	-59.7	49.5
GTTAGTGGAAACACTAGC (.(((((....))))).)	-88.2	40
GGGTCAACGAAAGTTCCC (((..(((....))))))	-78.7	34.7
GATCGACACGTCGATC ((((((....))))))	-141	59.7
GCAGTCGCGAAAGCGTGC (((..(((....))))))	-59.2	46.1
GATCGAGTCGTCGATC ((((((....))))))	-149	54.9
GCATTTGGAAACAAACGC ((.((((....)))).))	-126	37.2
GACGGAGCGAAAGCTGTC (((..(((....))))))	-78.9	41.8
GCGCCTGCGAAAGCACGC (((..(((....))))))	-69.7	47.7
GATCGCTCAAGCGATC ((((((....))))))	-182	68
GCGAGCGAAAGCTTCCGC ((((((....)))..)))	-69.6	44.2

Sequence	folding enthalpy [1] [kJ/mol]	Tm [2] [°C]
GGCGTCGAAAGACGGGCC ((((((....)))..)))	-53.1	52
CGTGACGGAAACGTGACG (((.(((....))).)))	-110	48.9
GAAATTGAAAAATTTC ((((((....))))))	-98.9	40.3
GCATTTTCGAAAGAATGC (((..(((....))))))	-119	35.5
GCTTTCGAAAGAACAAGC ((((((....)))..)))	-102	31.8
GATCCAAAGTTGGATC ((((((....))))))	-147	49.8
GCGGTATCCCGC ((((....))))	-128	53.5
GTACAAGGAAACTCGTAC ((((.((....)).))))	-92	29.1
GCATCCGGAAACGGACGC ((.((((....)))).))	-130	51.3
GATCTGGCGCAGATC ((((((...))))))	-115	47.5
GTGTACGAAAGTAAACAC ((((((....)))..)))	-105	42.6
GCATACGAAAGTAGTGC ((((((....))).)))	-101	44.6
GGTTTCGAAAGAAAAACC ((((((....)))..)))	-97.9	33.6
GATCACGATGGTGATC ((((((....))))))	-151	58.8
GTGCTCGGAAACGAGTAC ((.((((....)))).))	-183	55.4
GCAGGGCGAAAGCCCAGC ((.((((....)))).))	-81.7	68.2
GATTCAGGAAACCGAATC (((((.(....).)))))	-110	36
GCTGGGCGAAAGCCGGGC ((..(((....)))..))	-80.6	55.6
GATCTAGTTTTAGATC ((((((....))))))	-135	42.3
GATCGAGTCATCGATC ((((((....))))))	-148	60.7
GCACCGGGAAACCGGCGC ((.((((....)))).))	-173	59.6
GACACCGAAAGGTTTGTC ((((((....)))..)))	-63.3	38.3
GATCGTCCAACGATC ((((((...))))))	-165	55.6
GGGACCGGAAACAGTCCC (((((.(....).)))))	-145	49.4

Sequence	folding enthalpy [1] [kJ/mol]	Tm [2] [°C]
GAACGGGGAAACCCGCTC ((.((((....)))).))	-68.1	45.3
GGTGTTGAAAAACACC ((((((....))))))	-155	57.9
GATCAGAGTGCTGATC ((((((....))))))	-131	50.2
GCCAGCGAAAGCTGCGGC ((((((....)))..)))	-54.3	61.4
GCTACTGGAAACAATAGC ((((.((....)).))))	-77.3	31.3
GCTGCGGGAAACCGTAGC (((.(((....))).)))	-205	58.5
GTCGCACCGAAAGGTGAC (((..(((....))))))	-34.7	35
GTTTGTGGAAACACGAAC (((.(((....))).)))	-150	49
GTGGGTGGAAACGTCCAC ((((..(....)..))))	-78.5	46
GACAACCCGAAAGGGGTC (((..(((....))))))	-54.1	39.1
GATCTGAGTACAGATC ((((((....))))))	-129	49.6
GCATCCCGAAAGGGCTGC (((.(((....))).)))	-151	56.2
GATCCACCACTGGATC ((((((....))))))	-154	49.4
GGGACCGAAAGGTACCCC ((((((....)))..)))	-52.3	61.3
GTGGCTCGAAAGAGCAC (((.(((....))))))	-49.2	51.2
GCAAGCGAAAGCTGTGC ((((((....))).)))	-66.2	55.9
GACACGGCGAAAGCCGTC (((..(((....))))))	-26.2	32.9
GTGATCGAAAGATCCAC ((((((....))).)))	-55.6	43.9
GTATCCGGAAACGAATAC ((((.((....)).))))	-111	33.5
GATCATGCCTATGATC ((((((....))))))	-177	52.3
GTCACGCGAAAGCGGAC (((.(((....))))))	-63.3	57
